Measurements reported in ChEMBL document CHEMBL4715748, “Synthesis and biological investigation of new equatorial (β) stereoisomers of 3-aminotropane arylamides with atypical antipsychotic profile” (Bioorg Med Chem, 2016).
pKi: −log10 of the molar value.

Experiments:
[1] = target: 5-hydroxytryptamine receptor 2A (Rattus norvegicus, UniProt P14842); assay: Displacement of [3H]-ketanserin from rat cerebral cortex 5HT2A receptor measured after 20 mins by liquid scintillation counter method
How it was run: (§1)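 Competition binding in rat brain tissue membranes against D2, 5-HT1A and 5-HT2A sites; Ki reported as mean ± S.E.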

[2] = target: T1, 5-hydroxytryptamine receptor 1A (Rattus norvegicus, UniProt P19327); assay: Displacement of [3H]-8-OH-DPAT from rat cerebral cortex 5HT1A receptor measured after 15 mins by liquid scintillation counter method
T1 sequence (P19327 whole entry): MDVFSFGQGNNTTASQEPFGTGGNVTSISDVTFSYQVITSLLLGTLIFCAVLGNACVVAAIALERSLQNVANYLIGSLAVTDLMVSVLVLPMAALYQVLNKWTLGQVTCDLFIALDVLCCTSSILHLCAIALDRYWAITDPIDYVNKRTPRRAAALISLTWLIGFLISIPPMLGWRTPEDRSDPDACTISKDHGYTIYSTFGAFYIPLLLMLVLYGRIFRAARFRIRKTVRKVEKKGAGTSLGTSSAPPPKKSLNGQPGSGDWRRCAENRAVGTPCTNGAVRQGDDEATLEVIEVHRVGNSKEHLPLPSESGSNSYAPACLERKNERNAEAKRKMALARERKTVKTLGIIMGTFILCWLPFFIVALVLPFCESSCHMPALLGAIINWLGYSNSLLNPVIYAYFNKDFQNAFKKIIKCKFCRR

[3] = target: D(2) dopamine receptor (Rattus norvegicus, UniProt P61169); assay: Displacement of [3H] Spiperone from rat striatum dopamine D2 receptor measured after 30 mins by liquid scintillation counter method; how it was run: as §1
Chain of D(2) dopamine receptor (P61169 whole entry): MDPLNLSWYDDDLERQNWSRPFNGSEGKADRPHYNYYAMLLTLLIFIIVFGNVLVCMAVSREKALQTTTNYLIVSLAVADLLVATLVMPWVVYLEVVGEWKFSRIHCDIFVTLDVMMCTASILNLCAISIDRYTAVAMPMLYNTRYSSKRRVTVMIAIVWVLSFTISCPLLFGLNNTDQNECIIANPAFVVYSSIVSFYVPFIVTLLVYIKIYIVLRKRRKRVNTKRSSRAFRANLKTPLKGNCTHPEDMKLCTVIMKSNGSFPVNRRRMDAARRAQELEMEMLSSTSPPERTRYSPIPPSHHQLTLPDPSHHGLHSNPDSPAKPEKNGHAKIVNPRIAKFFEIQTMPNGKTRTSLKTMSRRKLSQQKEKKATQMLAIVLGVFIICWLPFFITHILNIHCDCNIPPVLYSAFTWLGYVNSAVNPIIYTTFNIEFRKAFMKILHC

[4] = system: Mus musculus; assay: Antipsychotic activity Swiss Albino mouse assessed as inhibition of DOI-induced head twitching by measuring number of episodes at 10 mg/kg, ip administered 30 mins prior to DOI stimulation (reference value: 19.63 to 19.88); type: functional; conditions: 0.5 h
How it was run: (§2)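 Male Albino Swiss mice (24–28 g) were habituated to sawdust-lined cages 20 min before the first treatment. Compounds were suspended in 1% aqueous Tween 80 and given i.p. 30 min before (±)-DOI, 2.5 mg/kg i.p. in aqueous solution. Head twitches were counted blind over 20 min, n=8 per group, mean ± SEM, one-way ANOVA with Dunnett's test.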

[5] = Effect on body temperature in Swiss Albino mouse assessed as rectal body temperature at 10 mg/kg, ip measured after 90 mins by thermometer (reference value: 0.18 to 0.63 degreeC); type: ADME, organism-based; conditions: in vivo, 1.5 h
[6] = Effect on body temperature in Swiss Albino mouse assessed as rectal body temperature at 20 mg/kg, ip measured after 90 mins by thermometer (reference value: 0.18 to 0.63 degreeC); type: ADME, organism-based; conditions: in vivo, 1.5 h
[7] = system: Mus musculus; assay: Effect on 8-OH-DPAT-induced hypothermia in Swiss albino mouse assessed as change in rectal body temperature at 20 mg/kg, ip pretreated with compound for 45 mins followed by 8-OH-DPAT challenge and measured after 60 min by thermometer (reference value: -0.66 to -0.5 degreeC); type: functional, organism-based; conditions: time 105.0 min
[8] = system: Mus musculus; assay: Effect on 8-OH-DPAT-induced hypothermia in Swiss albino mouse assessed as change in rectal body temperature at 20 mg/kg, ip pretreated with compound for 45 mins followed by 8-OH-DPAT challenge and measured after 15 min by thermometer (reference value: -1.82 to -1.66 degreeC); type: functional, organism-based; conditions: time 60.0 min
[9] = Effect on body temperature in Swiss Albino mouse assessed as rectal body temperature at 20 mg/kg, ip measured after 30 mins by thermometer (reference value: 0.16 to 0.33 degreeC); type: ADME, organism-based; conditions: in vivo, 0.5 h
[10] = Effect on body temperature in Swiss Albino mouse assessed as rectal body temperature at 10 mg/kg, ip measured after 120 mins by thermometer (reference value: 0.15 to 1.11 degreeC); type: organism-based; conditions: in vivo, 2 h
[11] = system: Mus musculus; assay: Effect on 8-OH-DPAT-induced hypothermia in Swiss albino mouse assessed as change in rectal body temperature at 10 mg/kg, ip pretreated with compound for 45 mins followed by 8-OH-DPAT challenge and measured after 45 min by thermometer (reference value: -1.04 to -0.78 degreeC); type: functional, organism-based; conditions: time 90.0 min
[12] = system: Mus musculus; assay: Effect on 8-OH-DPAT-induced hypothermia in Swiss albino mouse assessed as change in rectal body temperature at 10 mg/kg, ip pretreated with compound for 45 mins followed by 8-OH-DPAT challenge and measured after 15 min by thermometer (reference value: -1.82 to -1.66 degreeC); type: functional, organism-based; conditions: time 60.0 min
[13] = system: Mus musculus; assay: Effect on 8-OH-DPAT-induced hypothermia in Swiss albino mouse assessed as change in rectal body temperature at 20 mg/kg, ip pretreated with compound for 45 mins followed by 8-OH-DPAT challenge and measured after 30 min by thermometer (reference value: -1.36 to -1.12 degreeC); type: functional, organism-based; conditions: time 75.0 min
[14] = Effect on 8-OH-DPAT-induced lower lip retraction in Wistar rat at 20 mg/kg, ip pretreated with compound for 45 mins followed by 8-OH-DPAT challenge and measured after 15 mins (reference value: 2.7 to 2.8); type: functional; conditions: time 60 min, 1 h
[15] = Effect on body temperature in Swiss Albino mouse assessed as rectal body temperature at 10 mg/kg, ip measured after 60 mins by thermometer (reference value: 0.33 to 0.61 degreeC); type: ADME, organism-based; conditions: in vivo, 1 h
[16] = Effect on body temperature in Swiss Albino mouse assessed as rectal body temperature at 20 mg/kg, ip measured after 120 mins by thermometer (reference value: 0.15 to 1.11 degreeC); type: ADME, organism-based; conditions: in vivo, 2 h
[17] = Effect on 8-OH-DPAT-induced lower lip retraction in Wistar rat at 10 mg/kg, ip pretreated with compound for 45 mins followed by 8-OH-DPAT challenge and measured after 15 mins (reference value: 2.7 to 2.8); type: functional; conditions: time 60 min, 1 h
[18] = target: Dopamine D2 receptor and Serotonin 2a receptor (D2 and 5HT2a) (Rattus norvegicus) (UniProt P61169+P14842); assay: Ratio of pKi for displacement of [3H]-ketanserin from rat cerebral cortex 5HT2A receptor measured after 20 mins by liquid scintillation counter method to pKi for displacement of [3H] Spiperone from rat striatum dopamine D2 receptor measured after 30 mins by liquid scintillation counter method
Chain of Dopamine D2 receptor and Serotonin 2a receptor (D2 and 5HT2a) (Rattus norvegicus) (P14842 whole entry, looked up): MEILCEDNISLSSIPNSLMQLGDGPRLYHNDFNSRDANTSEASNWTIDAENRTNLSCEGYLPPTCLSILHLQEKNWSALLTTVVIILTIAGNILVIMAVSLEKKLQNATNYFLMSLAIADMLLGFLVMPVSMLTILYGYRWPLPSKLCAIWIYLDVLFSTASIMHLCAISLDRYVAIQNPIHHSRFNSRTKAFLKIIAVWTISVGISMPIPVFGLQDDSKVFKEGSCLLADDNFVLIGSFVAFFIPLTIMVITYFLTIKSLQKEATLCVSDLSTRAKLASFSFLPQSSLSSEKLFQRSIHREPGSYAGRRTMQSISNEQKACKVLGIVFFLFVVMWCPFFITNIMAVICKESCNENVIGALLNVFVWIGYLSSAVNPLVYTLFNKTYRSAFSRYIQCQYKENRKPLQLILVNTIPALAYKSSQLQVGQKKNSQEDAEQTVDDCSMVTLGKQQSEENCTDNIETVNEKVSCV
Chain of Dopamine D2 receptor and Serotonin 2a receptor (D2 and 5HT2a) (Rattus norvegicus) (P61169 whole entry, looked up): as the sequence (P61169 whole entry) above
How it was run: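 Ratio of pKi values, 5-HT2A over D2, computed from competition radioligand binding in rat brain tissue.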

[19] = system: Mus musculus; assay: Effect on 8-OH-DPAT-induced hypothermia in Swiss albino mouse assessed as change in rectal body temperature at 10 mg/kg, ip pretreated with compound for 45 mins followed by 8-OH-DPAT challenge and measured after 30 min by thermometer (reference value: -1.36 to -1.12 degreeC); type: functional, organism-based; conditions: time 75.0 min
[20] = Half life in pooled human liver microsomes assessed as parent compound remaining at 2.5 uM measured up to 45 mins in presence of NADPH by LC-MS analysis; type: ADME, Microsome
How it was run: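 Compound at 2.5 μM (added from 100 μM stock in 50/50 acetonitrile/water) with 1 mg/mL pooled human liver microsomes and 250 μM NADPH in 0.1 M potassium phosphate pH 7.4 at 37 °C after 5-min preincubation. Sampled at 5, 10, 15, 30, 45 min into ice-cold acetonitrile with atropine internal standard; parent quantified by LC-MS (ESI+, [M+H]+); no-NADPH controls; half-time derived.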

[21] = system: Mus musculus; assay: Antipsychotic activity Swiss Albino mouse assessed as inhibition of DOI-induced head twitching by measuring number of episodes at 2.5 mg/kg, ip administered 30 mins prior to DOI stimulation (reference value: 19.63 to 19.88); type: functional; conditions: 0.5 h; how it was run: as §2
[22] = system: Mus musculus; assay: Antipsychotic activity Swiss Albino mouse assessed as inhibition of DOI-induced head twitching by measuring number of episodes at 5 mg/kg, ip administered 30 mins prior to DOI stimulation (reference value: 19.63 to 19.88); type: functional; conditions: 0.5 h; how it was run: as §2
[23] = system: Mus musculus; assay: Effect on 8-OH-DPAT-induced hypothermia in Swiss albino mouse assessed as change in rectal body temperature at 20 mg/kg, ip pretreated with compound for 45 mins followed by 8-OH-DPAT challenge and measured after 45 min by thermometer (reference value: -1.04 to -0.78 degreeC); type: functional, organism-based; conditions: time 90.0 min
[24] = Effect on body temperature in Swiss Albino mouse assessed as rectal body temperature at 10 mg/kg, ip measured after 30 mins by thermometer (reference value: 0.16 to 0.33 degreeC); type: organism-based; conditions: in vivo, 0.5 h
[25] = Effect on body temperature in Swiss Albino mouse assessed as rectal body temperature at 20 mg/kg, ip measured after 60 mins by thermometer (reference value: 0.33 to 0.61 degreeC); type: ADME, organism-based; conditions: in vivo, 1 h
[26] = system: Mus musculus; assay: Effect on 8-OH-DPAT-induced hypothermia in Swiss albino mouse assessed as change in rectal body temperature at 10 mg/kg, ip pretreated with compound for 45 mins followed by 8-OH-DPAT challenge and measured after 60 min by thermometer (reference value: -0.66 to -0.5 degreeC); type: functional, organism-based; conditions: time 105.0 min

Chain of 5-hydroxytryptamine receptor 2A (P14842 whole entry): as the sequence (P14842 whole entry, looked up) above

In the case of `O=C(NC1CC2CCC(C1)N2Cc1ccc(Br)cc1)c1ccc2ccccc2c1` (stereo not given), the pKi [1] was 6.49, the pKi [2] was 6.64 and the pKi [3] was 8.35.
Compound `O=C(NC1CC2CCC(C1)N2Cc1cccnc1)c1ccc2ccccc2c1` (stereo not given) has a pKi [1] of 6.32, a pKi [2] of 6.31 and a pKi [3] of 5.62.
`O=C(NC1CC2CCC(C1)N2Cc1ccc(Cl)cc1)c1ccc2ccccc2c1` (stereo not given) gave a pKi [1] of 6.40, a pKi [2] of 5.60 and a pKi [3] of 9.40.
`O=C(NC1CC2CCC(C1)N2Cc1ccccc1F)c1ccc2ccccc2c1` (stereo not given) showed a pKi [1] of 6.98, a pKi [2] of 6.44 and a pKi [3] of 6.15.
Work on `O=C(NC1CC2CCC(C1)N2Cc1ccc(C(F)(F)F)cc1)c1ccc2ccccc2c1` (stereo not given) yielded a pKi [1] of less than 5.00, a pKi [2] of 5.70 and a pKi [3] of 6.20.
`COc1cccc(CN2C3CCC2CC(NC(=O)c2ccc4ccccc4c2)C3)c1` (stereo not given) gave an Activity [4] of 9.88, a deltaT [5] of 0.17 °C and a deltaT [6] of 0.81 °C. For the same compound, the deltaT [7] was -0.97 °C, the deltaT [8] was -1.25 °C and the deltaT [9] was -0.1 °C. It also gave a deltaT [10] of 0.7 °C, a deltaT [11] of -0.87 °C and a deltaT [12] of -1.52 °C. It also gave a deltaT [13] of -1.65 °C, an Activity [14] of 2.5 and a deltaT [15] of 0.03 °C. The deltaT [16] was 1.26 °C, the Activity [17] was 2.4 and the Ratio pKi [18] was 0.81. It also gave a deltaT [19] of -1.32 °C, a half-life at 2.5 µM [20] of 42.9 min and a pKi [1] of 6.18. The Activity [21] was 16.63, the pKi [2] was 6.67 and the Activity [22] was 14.25. For the same compound, the deltaT [23] was -1.33 °C, the deltaT [24] was -0.03 °C and the deltaT [25] was 0.57 °C. It also gave a deltaT [26] of -0.6 °C and a pKi [3] of 7.59.
With `Cc1ccc(CN2C3CCC2CC(NC(=O)c2ccc4ccccc4c2)C3)cc1` (stereo not given) the pKi [1] was 6.07, the pKi [2] was 6.14 and the pKi [3] was 9.40.
For `O=C(NC1CC2CCC(C1)N2Cc1ccccc1C(F)(F)F)c1ccc2ccccc2c1` (stereo not given), the pKi [1] was 6.99, the pKi [2] was 6.32 and the pKi [3] was 6.27.
`COc1ccc(CN2C3CCC2CC(NC(=O)c2ccc4ccccc4c2)C3)cc1` (stereo not given) showed a pKi [1] of 6.04, a pKi [2] of 5.59 and a pKi [3] of 9.22.
